Results from different studies.
Compare with care: the assays were run in different laboratories.
EIF2AK4 S808G: eIF-2-alpha kinase GCN2 (EIF2AK4, Homo sapiens, UniProt Q9P2K8, S808G)
EIF2AK4: eIF-2-alpha kinase GCN2 (EIF2AK4, Homo sapiens, UniProt Q9P2K8)
EIF2AK4 S808G C-terminal kinase domain: eIF-2-alpha kinase GCN2, C-terminal kinase domain (EIF2AK4, Homo sapiens, UniProt Q9P2K8, S808G)

| Structure (SMILES) | target | test | system | setting | endpoint | result |
| --- | --- | --- | --- | --- | --- | --- |
| CC(=O)Nc1c(C(C)=O)c(=O)n(C)c2nc(-c3ccc(Cl)cc3Cl)c(-c3ccc(Cl)cc3)cc12 | EIF2AK4 S808G | binding, competition with immobilised ligand | – | 1 µM | remaining binding | 48% |
| Cc1cc(NC(=O)c2cccc3cc(-c4cccc5[nH]nc(N)c45)ccc23)ccc1F | EIF2AK4 | enzyme activity, inhibitor | – | 0.1 µM | activity vs control | 92% |
| CN1CC(Oc2cnc(C#N)cc2-c2ccn3nc(NC(=O)C4CC4)cc3c2)C1 | EIF2AK4 | enzyme activity, inhibitor | – | 1 µM | inhibition | 15% |
| Cc1ccc(NC(=O)c2ccc(C)c(C(F)(F)F)c2)cc1C#Cc1nn(C2CCC(O)CC2)c2ncnc(N)c12 (stereo not shown) | EIF2AK4 | cell-free assay | – | 10 µM | remaining signal | 50% |
| COc1ccc2cc(OCC3(C(=O)O)CN(C(=O)c4ccc(F)cc4)C3)ccc2c1 | EIF2AK4 S808G C-terminal kinase domain | cell-free assay, competition with immobilised ligand | – | 1 µM | remaining binding | 100% |
| COc1cc(Cl)c(C(=O)N[C@@H](CN[C@H]2CC[C@@H](N)CC2)Cc2ccc(C#N)cc2)cc1-c1ccc(CN[C@H](C)c2ccc(C)cc2)o1 | EIF2AK4 | enzyme activity, inhibitor | – | 1 µM | remaining activity | 102% |
| CNc1cc(Oc2cc(C(=O)Nc3cc(N4CCN(C)CC4)cc(C(F)(F)F)c3)ccc2C)ncn1 | EIF2AK4 | target engagement in cells, inhibitor, chemoproteomics | Huh-7 | 1 µM | inhibition | 37% |
| Cc1cnc(NC2CCOCC2)nc1-n1cnc(C(=O)NC(CN)c2cc(F)cc(Cl)c2)c1 (stereo not shown) | EIF2AK4 | enzyme activity, inhibitor, radiometric | – | 1 µM | remaining activity | 82% |
| Cc1ccc(C(=O)Nc2ccc(CN3CCN(C)CC3)c(C(F)(F)F)c2)cc1C#Cc1cnc2cccnn12 | EIF2AK4 S808G | enzyme activity, inhibitor | – | 23.5 nM | remaining activity | 85% |
| Nc1ncnc2occ(-c3ccc(NC(=O)Nc4cc(C(F)(F)F)ccc4F)cc3)c12 | EIF2AK4 S808G C-terminal kinase domain | cell-free assay, inhibitor | – | 20 µM | remaining signal | 3.6% |
